ANO1 activ = TMEM16A chloride channel activators or potentiators, primary screen, cell-based, HTS. Anoctamin-1 (Mus musculus), Q8BHY3. HEK293 TMEM16A/YFP-H148Q/I152L, iodide quench fluorescence; active compounds read low. B-score at 10 µM. actives 0.3% (n = 340,000);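 active means fluorescence-ratio B-score plate-corrected deviation score at least 3 library SD below zero, with starting fluorescence score within 5 deviations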;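 further: channel opened by trigger with iodide after compound preincubation; score built on the fluorescence ratio of max minus min over baseline; more negative score means more quench and so TMEM16A activation or potentiation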
MC4R barr agon = MC4R agonists recruiting beta-arrestin, primary screen, cell-based, luminescence, agonist arm of biased-ligand search; actives 0.98% (n = 360,000); U2OS MC4R beta-arrestin complementation; percent of melanotan II response, DMSO zero; activation, % at 8.9 µM; AID 540308, 2011; Melanocortin receptor 4 (Homo sapiens), P32245;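 active means activation above a per-plate cutoff, the mean activation of sample wells on that plate plus 3 SD, cut at about 8% in these data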
Target sequence (P32245 whole entry, looked up): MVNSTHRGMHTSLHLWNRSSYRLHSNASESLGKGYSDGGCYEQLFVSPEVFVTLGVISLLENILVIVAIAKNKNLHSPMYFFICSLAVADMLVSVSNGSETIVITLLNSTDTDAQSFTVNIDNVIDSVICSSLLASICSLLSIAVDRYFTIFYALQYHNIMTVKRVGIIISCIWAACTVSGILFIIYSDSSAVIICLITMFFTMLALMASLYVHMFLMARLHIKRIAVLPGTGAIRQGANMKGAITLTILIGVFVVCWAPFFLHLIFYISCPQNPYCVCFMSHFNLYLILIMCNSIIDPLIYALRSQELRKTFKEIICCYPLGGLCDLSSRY
CSC inhib = cancer stem cell viability inhibitors, primary screen, luminescence; cancer stem cell-like cells viability; inhibition, % at 7.5 µM; actives 1.1% (n = 300,000); AID 2717, 2010; in the data active means inhibition above about 75%; tested in HMLE shEcad cells
ANO1 block = TMEM16A chloride channel inhibitors, primary screen, cell-based, HTS; HEK293 TMEM16A/YFP iodide influx fluorescence, ionomycin; actives 1.2% (n = 310,000); Anoctamin-1 (Mus musculus), Q8BHY3; normalized B-score (activity score, 25-100; higher = stronger inhibition) at 10 µM;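 active means ratio plate-corrected score three or more library SD toward inhibition, starting fluorescence score within five deviations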;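 further: score derived from kinetic fluorescence span divided by baseline fluorescence per well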
MC4R antagonist = MC4R antagonists of cAMP signaling, primary screen, cell-based, TR-FRET, antagonist arm of biased-ligand search. MC4R-expressing cells, MTII-stimulated cAMP, LANCE TR-FRET. inhibition, % at 6.5 µM. actives 0.48% (n = 360,000);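 active means inhibition above its plate's cutoff, the mean of tested wells on that plate plus 3 SD, cut at about 29% in these data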;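 further: 0% = Melanotan II alone and 100% = Melanotan II plus saturating MCL0020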
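System: U2OS cells stably expressing human melanocortin 4 receptor (MC4R). Reagent: Melanotan II challenge after compound preincubation. Doses: 6.5 µM. Times: 30-min compound, 1-h challenge, 1-h detection, room temperature. Measured by: TR-FRET with Eu-cAMP and labeled anti-cAMP, 671 nm. Replicates: singlicate.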
Beta apoptosis = inhibitors of cytokine-induced beta cell apoptosis, primary screen, luminescence. INS-1E cytokine-induced death, ATP luminescence, 48 h; percent of positive-control rescue, neutral wells zero. protection from apoptosis, % (concentration not given with the values). actives 0.8% (n = 300,000);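 active means Every replicate reaches about 75%, or at least half do and their mean reaches it too, limit read from the data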;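 further: 0% = cytokine-treated negative control wells and 100% = positive control rescue; higher means more ATP so stronger rescue from cytokine killing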
cAMP nonselect = nonselective cAMP signaling inhibitors, parental cells, counter-screen for MC4R biased antagonist project, cell-based, TR-FRET, U2OS, forskolin, triplicate; inhibition, % at 6.5 µM; actives 26% (n = 1,600); AID 602193, 2012; shares compounds with MC4R antagonist; LANCE TR-FRET;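 active means mean inhibition over triplicates above the low-control well mean plus 3 SD, set per campaign, cut at about 13% in these data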;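 further: signal is single emission at 671 nm which falls as cellular cAMP rises; 0% = forskolin-stimulated wells and 100% = buffer without forskolin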
MC4R cAMP antag = MC4R cAMP antagonists, retest, confirmation, cell-based, TR-FRET | actives 27% (n = 1,600) | inhibition, % at 6.5 µM | MC4R-expressing cells, MTII-stimulated cAMP | shares compounds with MC4R antagonist; in the data active means inhibition above about 29%;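 further: 0% = agonist stimulated wells alone and 100% = agonist stimulated wells plus saturating reference antagonist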
* marks the source's active call; other numbers are inactive results; i = inactive; nt = no result given. The list is not random: actives were taken first. Their share in the collection is about 3.8%.

SMILES	ANO1 activ	MC4R barr agon	CSC inhib	ANO1 block	MC4R antagonist	Beta apoptosis	cAMP nonselect	MC4R cAMP antag
O=C1COc2ccc(C(=O)COC(=O)c3ncc(Cl)c(Cl)c3Cl)cc2N1	i	5	-3	i	29*	-1	2	1
CCN(c1ccccc1)S(=O)(=O)c1ccc(NC(=O)c2nc(S(C)(=O)=O)ncc2Cl)cc1	-7.6*	-3	99*	i	60*	98*	24*	46*
Cc1cccc(NC(=O)CSc2nc3ccc(NC(=O)CSc4nnnn4-c4ccccc4)cc3s2)c1C	nt	nt	-3	i	nt	1	nt	nt
Cc1ccc(NS(=O)(=O)c2cc(NC(=O)c3ccc4c(c3)NC(=O)CS4)ccc2C)c(C)c1	i	0	39	i	12	15	nt	nt
Cc1cc(C)nc(SCc2nnc(SCC(=O)O)n2-c2ccccc2)n1	i	1	-8	i	31*	-5	-2	1
COc1ccccc1Cn1c(=S)[nH]c2ccc(F)cc2c1=O	i	-2	nt	i	65*	nt	50*	100*
COc1ccc(-n2c(C)cc(C(=O)CN3C(=O)c4ccccc4C3=O)c2C)cc1	i	0	20	i	1	-4	nt	nt
CCOC(=O)c1sc(NC(=O)c2cccc(S(=O)(=O)N3CCN(C)CC3)c2)cc1C	i	-1	6	i	5	-6	nt	nt
C=CCn1c(=S)[nH]c2scc(-c3cccs3)c2c1=O	i	-2	nt	nt	51*	nt	17*	28
O=C(Nc1csc([N+](=O)[O-])c1)Nc1ccccc1Cl	i	4	10	i	13	42	nt	nt
COc1ccc(-n2cccc2/C=C2\C(=N)N3N=C(C(C)C)SC3=NC2=O)cc1	i	-2	-1	i	47*	1	1	8
O=C(Nc1cc(Sc2ccccn2)cc([N+](=O)[O-])c1)c1cccc(Cl)c1	i	1	50	i	1	10	nt	nt
O=C(CCCc1nc(-c2ccccc2)no1)Nc1cccnc1	i	0	2	i	5	6	nt	nt
O=c1[nH]c(=S)[nH]cc1Oc1ccc(Cl)cc1Cl	i	1	nt	nt	36*	nt	3	2
Cc1ccc(/C(N)=N/OC(=O)CN(C)S(=O)(=O)c2ccc(C)cc2)cc1	i	1	5	i	10	-4	nt	nt
Cc1cccc(NC(=O)C2(c3ccccc3)CC2(Cl)Cl)c1 (stereo unspecified)	i	2	41	i	17	1	nt	nt
CCOC(=O)c1c(NC(=O)CSc2nc3cc(Cl)ccc3c(=O)n2Cc2ccco2)sc(C(=O)N(C)C)c1C	i	1	52	i	31*	27	-4	6
CCOc1ccc(OCC)c(NC(=O)CN(c2ccc(C)cc2)S(=O)(=O)c2c(C)noc2C)c1	i	0	nt	i	32*	22	1	9
COc1cc(C(=O)NN2C(=O)NC3(CCC(C)CC3)C2=O)ccc1OC(F)F (stereo unspecified)	i	-3	-11	nt	3	7	nt	nt
O=C1C2C(c3ccccc3)(C(=O)N1c1ccc(Cl)cc1)C2(c1ccccc1)c1ccccc1 (stereo unspecified)	i	1	75*	i	38*	1	-7	-6
O=C(CS(=O)c1ccc(C(F)(F)F)cc1[N+](=O)[O-])Oc1ccc(Cl)cc1 (stereo unspecified)	i	3	4	i	33*	-25	9	28
O=C(Nc1cccc(NC(=O)c2ccc(Br)o2)c1)c1ccccc1	i	-1	nt	nt	34*	nt	1	5
O=C(NCCc1csc(-c2ccccc2)n1)c1c(F)cccc1Cl	i	-2	2	i	31*	-3	-2	0
CCOC(=O)c1cnc(-n2[nH]c(C)cc2=O)[nH]c1=O	i	-1	11	i	30*	-6	-4	2
CCCCOc1c(Br)cc(/C=C2\N=C(C)OC2=O)cc1OCC	i	-1	-15	i	33*	-10	0	0
SMILES	ANO1 activ	MC4R barr agon	CSC inhib	ANO1 block	MC4R antagonist	Beta apoptosis	cAMP nonselect	MC4R cAMP antag
CCn1c(CC(=O)Nc2ccc(C)cc2)nnc1SCC(=O)N1CCOCC1	i	-1	-2	i	-1	-4	nt	nt
Brc1cccc(C=Nc2cccc3ncccc23)c1	i	2	-14	i	6	-5	nt	nt
O=C(O)c1cccc2c1C(=O)c1ccc(N3CCN(Cc4ccc5c(c4)OCO5)CC3)cc1S2(=O)=O	nt	2	nt	nt	33*	nt	-1	-4
COc1cccc(-c2cnc3cccnn23)c1	nt	0	nt	nt	3	nt	nt	nt
Cc1nc2ccc(Br)cc2c(-c2ccccc2)c1C(=O)O	i	-2	-11	i	35*	-2	48*	96*
Cc1cccc(NC(=O)COc2coc(CN3CCN(c4ccccc4)CC3)cc2=O)c1C	i	0	-9	i	9	nt	nt	nt
CCOC(=O)CSc1nnc(-c2ccc(NS(=O)(=O)c3ccc(C)cc3)cc2)o1	i	-1	nt	i	38*	-23	5	22
COc1ccc(C(=O)NC(=S)Nc2ccccc2[N+](=O)[O-])cc1OC	i	-1	nt	i	-5	-5	nt	nt
Cc1ccc(S(=O)(=O)N(C)CC(=O)OCC(=O)NC(=O)NC(C)C)cc1	i	-3	-4	i	29*	-11	10	23
CCc1ccccc1N(CC(=O)NCc1ccco1)C(=O)CCC(=O)Nc1ccccn1	i	4	-6	i	31*	1	-2	-12
CCc1nc2ccc(C(=O)NCc3ccc4c(c3)OCO4)cn2c1N(CCC(C)C)CCN(C)C	nt	-1	nt	nt	31*	nt	1	47*

High-throughput results deposited in PubChem by several laboratories.
